Data as given in ChEMBL document CHEMBL2429803, “Animal toxicity of hairpin pyrrole-imidazole polyamides varies with the turn unit” (J Med Chem, 2013).

How the values were obtained:
Mus musculus [1] = assay: Acute toxicity in C57BL/6J mouse assessed as acute morbidity at 3 to 10 mg/kg, sc after 9 days; format: organism-based; parameters: dose 3-10 mg/kg, route subcutaneous; details: in vivo, 216 h
How it was run: (§1)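 Male C57BL/6J mice, 8 weeks old, were acclimated 3 days and then given a single sc injection of 1, 3 or 10 mg/kg in 25% DMSO/saline vehicle (up to 200 μL), n = 4 per group. Weight, behaviour and appearance were monitored daily for 9 days before sacrifice. The humane end point was visible duress or weight loss over 15% of the original.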

Mus musculus [2] = assay: Toxicity in C57BL/6J mouse assessed as hyaline droplet accumulation at 1 mg/kg, sc administered every 3 days for a cycle of 3 injections measured 2 days post last injection; format: organism-based; parameters: dose 1 mg/kg, route subcutaneous; details: in vivo, 48 h
How it was run: (§2)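 Male C57BL/6J mice, 8 weeks old, given 1 mg/kg sc every 3 days for three injections and sacrificed 2 days after the last one. Two mice per group fixed in 10% formalin. A veterinary pathologist, blinded, examined cecum, duodenum, heart, ileum, kidney, liver, lung, pancreas, spleen and stomach. Lesions graded mild, moderate or severe.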

Mus musculus [3] = assay: Toxicity in C57BL/6J mouse assessed as loss of mobility at 1 mg/kg, sc administered every 3 days for a cycle of 2 injections; format: organism-based; parameters: dose 1 mg/kg, route subcutaneous; details: in vivo, 72 h
How it was run: (§3)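 Male C57BL/6J mice, 3 per group, given 1 mg/kg sc every 3 days. Weight recorded on injection days. Watched for signs of duress. Humane end point was visible duress or weight loss over 15% of starting body weight.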

Mus musculus [4] = assay: Acute toxicity in C57BL/6J mouse assessed as loss of mobility at 3 to 10 mg/kg, sc after 9 days; format: organism-based; parameters: dose 3-10 mg/kg, route subcutaneous; details: in vivo, 216 h; how it was run: as §1
Mus musculus [5] = assay: Acute toxicity in C57BL/6J mouse assessed as multifocal bridging hepatocellular necrosis and apoptosis at 3 to 10 mg/kg, sc after 9 days; format: organism-based; parameters: dose 3-10 mg/kg, route subcutaneous; details: in vivo, 216 h
How it was run: (§4)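 Male C57BL/6J mice, 8 weeks old, received a single sc dose (1, 3 or 10 mg/kg in 25% DMSO/saline, n = 4 per group) and were sacrificed after 9 days. Two representative animals per group were fixed in 10% formalin. Cecum, duodenum, heart, ileum, kidney, liver, lung, pancreas, spleen and stomach were examined blind by a veterinary pathologist and lesions graded mild, moderate or severe.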

Mus musculus [6] = assay: Acute toxicity in C57BL/6J mouse assessed as hepatocellular necrosis and apoptosis at 1 mg/kg, sc after 9 days; format: organism-based; parameters: dose 1 mg/kg, route subcutaneous; details: in vivo, 216 h; how it was run: as §4
Mus musculus [7] = assay: Acute toxicity in C57BL/6J mouse assessed as lesions in heart at 1 to 10 mg/kg, sc after 9 days; format: organism-based; parameters: dose 1-10 mg/kg, route subcutaneous; details: in vivo, 216 h; how it was run: as §4
Mus musculus [8] = assay: Toxicity in C57BL/6J mouse assessed as hepatocellular necrosis and apoptosis at 1 mg/kg, sc administered every 3 days for a cycle of 3 injections measured 2 days post last injection; format: organism-based; parameters: dose 1 mg/kg, route subcutaneous; details: in vivo, 48 h; how it was run: as §2
Mus musculus [9] = assay: Acute toxicity in C57BL/6J mouse assessed as lesions in lungs at 1 to 10 mg/kg, sc after 9 days; format: organism-based; parameters: dose 1-10 mg/kg, route subcutaneous; details: in vivo, 216 h; how it was run: as §4
Mus musculus [10] = assay: Toxicity in C57BL/6J mouse assessed as weight loss at 1 mg/kg, sc administered every 3 days for a cycle of 2 injections; format: organism-based; parameters: dose 1 mg/kg, route subcutaneous; details: in vivo, 72 h
How it was run: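 8-week-old male C57BL/6J mice, acclimated 3 days, groups of three, dosed sc in 25% DMSO/saline vehicle once every 3 days, sacrificed 2 days after the last injection. Body weight recorded on injection days and at end point; humane end point set at visible duress or >15% loss of original body weight.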

Mus musculus [11] = assay: Acute toxicity in C57BL/6J mouse assessed as hunched posture at 3 to 10 mg/kg, sc after 9 days; format: organism-based; parameters: dose 3-10 mg/kg, route subcutaneous; details: in vivo, 216 h; how it was run: as §1
Mus musculus [12] = assay: Acute toxicity in C57BL/6J mouse assessed as milder tubular regeneration at 1 mg/kg, sc after 9 days; format: organism-based; parameters: dose 1 mg/kg, route subcutaneous; details: in vivo, 216 h; how it was run: as §4
Mus musculus [13] = assay: Acute toxicity in C57BL/6J mouse assessed as lesions in GI tract at 1 to 10 mg/kg, sc after 9 days; format: organism-based, Gastrointestinal tract; parameters: dose 1-10 mg/kg, route subcutaneous; details: in vivo, 216 h; how it was run: as §4
Mus musculus [14] = assay: Acute toxicity in C57BL/6J mouse assessed as lesions in stomach at 1 to 10 mg/kg, sc after 9 days; format: organism-based; parameters: dose 1-10 mg/kg, route subcutaneous; details: in vivo, 216 h; how it was run: as §4
[15] = Metabolic stability in mouse liver microsomes after 1 hr by LC/MS/MS analysis in presence of NADPH; format: ADME, Microsome; details: read-out: Stability
How it was run: (§5)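 Compound incubated at 37 °C for 60 min with 1 mg/mL human or mouse liver microsomes in 100 mM KH2PO4, 3 mM MgCl2, pH 7.4, with 2 mM NADPH or without it. Stopped with ice-cold methanol, then precipitate removed. Analyzed by LC/MS/MS as % remaining versus time zero. Duplicates.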

[16] = Metabolic stability in mouse liver microsomes after 1 hr by LC/MS/MS analysis; format: ADME, Microsome; details: read-out: Stability; how it was run: as §5
Mus musculus [17] = assay: Acute toxicity in C57BL/6J mouse assessed as karyomegaly at 1 mg/kg, sc after 9 days; format: organism-based; parameters: dose 1 mg/kg, route subcutaneous; details: in vivo, 216 h; how it was run: as §4
Mus musculus [18] = assay: Acute toxicity in C57BL/6J mouse assessed as mild lymphoid apoptosis in white pulp of spleen at 3 to 10 mg/kg, sc after 9 days; format: organism-based; parameters: dose 3-10 mg/kg, route subcutaneous; details: in vivo, 216 h; how it was run: as §4
[19] = Metabolic stability in human liver microsomes after 1 hr by LC/MS/MS analysis in presence of NADPH; format: ADME, Microsome; details: read-out: Stability; how it was run: as §5
Mus musculus [20] = assay: Acute toxicity in C57BL/6J mouse assessed as diffuse hepatocellular necrosis and apoptosis at 3 to 10 mg/kg, sc after 9 days; format: organism-based; parameters: dose 3-10 mg/kg, route subcutaneous; details: in vivo, 216 h; how it was run: as §4
[21] = Metabolic stability in human liver microsomes after 1 hr by LC/MS/MS analysis; format: ADME, Microsome; details: read-out: Stability; how it was run: as §5
Mus musculus [22] = assay: Acute toxicity in C57BL/6J mouse at 1 mg/kg, sc after 9 days; format: organism-based; parameters: dose 1 mg/kg, route subcutaneous; details: in vivo, 216 h
How it was run: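 Single sc injection in male 8-week-old C57BL/6J mice (1, 3 or 10 mg/kg in 25% DMSO/saline; n = 4 per group), followed for 9 days with daily weighing, then sacrifice. Toxicity was assessed by blinded histopathology of two mice per group and by blinded serum ALT, AST, total bilirubin, BUN and creatinine from retroorbital blood of all mice.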

Mus musculus [23] = assay: Acute toxicity in C57BL/6J mouse assessed as lesions in pancreas at 1 to 10 mg/kg, sc after 9 days; format: organism-based; parameters: dose 1-10 mg/kg, route subcutaneous; details: in vivo, 216 h; how it was run: as §4
Mus musculus [24] = assay: Acute toxicity in C57BL/6J mouse assessed as moderate atypical tubular regeneration in kidney at 3 to 10 mg/kg, sc after 9 days; format: organism-based; parameters: dose 3-10 mg/kg, route subcutaneous; details: in vivo, 216 h; how it was run: as §4
Mus musculus [25] = assay: Acute toxicity in C57BL/6J mouse assessed as tubular epithelial necrosis and apoptosis in kidney at 3 to 10 mg/kg, sc after 9 days; format: organism-based; parameters: dose 3-10 mg/kg, route subcutaneous; details: in vivo, 216 h; how it was run: as §4
Mus musculus [26] = assay: Toxicity in C57BL/6J mouse assessed as hunched posture at 1 mg/kg, sc administered every 3 days for a cycle of 2 injections; format: organism-based; parameters: dose 1 mg/kg, route subcutaneous; details: in vivo, 72 h; how it was run: as §3

Question: Which results are given for `CC(=O)N[C@@H](CNC(=O)c1cc(NC(=O)c2cc(NC(=O)c3cc(NC(=O)c4nccn4C)cn3C)cn2C)cn1C)CC(=O)Nc1cn(C)c(C(=O)Nc2cc(C(=O)Nc3cc(C(=O)Nc4cc(C(=O)NCCCN(C)CCCNC(=O)c5cccc(C(=O)O)c5)n(C)c4)n(C)c3)n(C)c2)n1`?
Answer: Activity (Mus musculus [1]): Toxic; Activity (Mus musculus [2]): Toxic; Activity (Mus musculus [3]): Toxic; Activity (Mus musculus [4]): Toxic; Activity (Mus musculus [5]): Toxic; Activity (Mus musculus [6]): Toxic; Activity (Mus musculus [7]): Non-toxic; Activity (Mus musculus [8]): Toxic; Activity (Mus musculus [9]): Non-toxic; Activity (Mus musculus [10]): Toxic; Activity (Mus musculus [11]): Toxic; Activity (Mus musculus [12]): Toxic; Activity (Mus musculus [13]): Non-toxic; Activity (Mus musculus [14]): Non-toxic; remaining at 1 h [15]: < 5%; remaining at 1 h [16]: < 5%; Activity (Mus musculus [17]): Toxic; Activity (Mus musculus [18]): Toxic; remaining at 1 h [19]: < 5%; Activity (Mus musculus [20]): Toxic; remaining at 1 h [21]: < 5%; Activity (Mus musculus [22]): Non-toxic; Activity (Mus musculus [23]): Non-toxic; Activity (Mus musculus [24]): Toxic; Activity (Mus musculus [25]): Toxic; Activity (Mus musculus [26]): Toxic
